This excerpt belongs to a sample that is enriched for hits.
Fibroblast inh: blocks proliferation of human lung fibroblasts; LL 47 human lung fibroblast viability, ATP luminescence; hits give low values; viability, % at 10 µM; 85,000 compounds, 1.1% hits; AID 719;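 active means viability at or below 50% in the single dose screen; inactive means viability above 50%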;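 further: compound exposure lasted 72 h before the ATP readout; 100% = median luminescence of untreated cell-only wells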
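Assay system: human lung fibroblast line LL 47, low passage. Input: 1,150 fibroblasts seeded per well. Times: overnight cell rest, 72 h compound treatment at 37 °C. Evaluation: % viability of median cell-only signal. Technique: luminescent ATP detection, CellTiter-Glo. Control set: cell-only wells, no compound.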
bCat KO growth: beta-catenin-lacking colon tumor cell growth suppression. HCT116 beta-catenin knockout viability, CellTiter-Glo, 60 h; hits give low values. viability, % at 10 µM. 140,000 compounds, 1.5% hits. AID 818;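 active means viability at or under a set limit, the compound median less 4 SD, cut at about 6% in these data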;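 further: 0% = Hyamine 1622 control at 20 µM and 100% = untreated cell control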
HUVEC inhibit: inhibitors of human endothelial cell proliferation; HUVEC proliferation, CellTiter-Glo luminescence, 72 h; hits give low values; viability, % at 10 µM (by protocol); 86,000 compounds, 1.1% hits;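 active means viability at or below 30%; inactive means viability above 30%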;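 further: 100% = median luminescence of DMSO-only cell control wells on each plate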
H69AR inhibit: blocks growth of human H69AR lung tumor cells; H69AR lung tumor viability, ATP luminescence, 72 h; hits give low values; viability, % at 10 µM; 85,000 compounds, 6% hits; AID 598;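 active means viability at or below 40%; inactive means viability above 40%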;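 further: multidrug resistant small cell line overexpressing MRP-1 efflux transporter; 100% = mean luminescence of untreated control wells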
PTEN del growth: growth suppressors of cells with PTEN tumor suppressor deletion; HCT116 PTEN-null viability, CellTiter-Glo, 60 h; hits give low values; viability, % at 10 µM; 140,000 compounds, 1.2% hits; AID 827;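 active means viability at or below a set limit, 4 SD under the median of all tested compounds, cut at about 3.7% in these data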;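 further: PTEN knockout HCT116 line with beta catenin targeted HCT116 as companion control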
* marks the source's active call; other numbers are inactive results; x = no result given.

SMILES | Fibroblast inh | bCat KO growth | HUVEC inhibit | H69AR inhibit | PTEN del growth
Cc1ccc(S(=O)(=O)N2CCC(C(=O)Nc3nnc(-c4ccco4)s3)CC2)cc1 | 67 | 92 | 61 | 38* | 100
O=C(COc1ccccc1Br)NCCc1nc2ccccc2[nH]1 | x | 95 | x | x | 97
CC1=C(C)C(=O)NC(Nc2nc(C)c3cc(C)cc(C)c3n2)N1 (stereo not drawn) | 14* | x | 24* | 24* | x
O=c1cc(-c2ccccc2)[nH]c2ccccc12 | 57 | 9 | 53 | 31* | 13
CCN(CC)S(=O)(=O)c1ccc(-c2nnc(SCC(=O)Nc3nc(C)cs3)o2)cc1 | 62 | 61 | 88 | 72 | 62
O=C(CSc1ccc2c(c1)OCCO2)Nc1ccc(Cl)cn1 | 92 | 92 | 19* | 99 | 93
Cc1ccc(C)c(S(=O)(=O)N2CCC(c3nc4c(nnn4Cc4ccc(F)cc4)c(=O)[nH]3)CC2)c1 | 96 | 96 | 63 | 44 | 92
Cc1ccc(-c2cc(-c3ccccc3[N+](=O)[O-])[nH]n2)c(O)c1 | x | 57 | x | x | 65
Cc1cccc(N2CCN(C(=O)c3ccc(Cl)c(S(=O)(=O)NCc4ccco4)c3)CC2)c1C | 68 | 10 | 55 | 21* | 9
Cc1nc2sc3c(c2c2nc(-c4ccco4)nn12)CC(C)(C)OC3 | 113 | x | 97 | 78 | x
Cc1ccccc1C(=O)c1c[nH]c(C(N)=O)c1 | x | 104 | x | x | 94
COc1cccc(NS(=O)(=O)c2c(C)cc(C)cc2C)c1 | 96 | 88 | 90 | 93 | 81
CCCCN=c1sc(C(=O)OC)cc(=O)n1CCCC | x | 83 | x | x | 72
COCCCNC(=O)c1ccc(Cn2c(=O)c3ccccc3n(Cc3ccccc3C)c2=O)cc1 | 88 | 97 | 59 | 19* | 84
Cc1ccc(Nc2c(N)c(=O)oc3ccccc23)cc1 | 72 | 34 | 67 | 13* | 25
Cc1cc(NC(=O)CSc2nnc3c(C)cc4c(C)ccc(C)c4n23)no1 | 71 | 31 | 51 | 26* | 32
O=C(CCCOc1ccc(Cl)cc1Cl)N/N=C/c1ccccc1O | x | 4.6* | x | x | 9
C=CCOc1ccc2c(c1)C(=NO)c1cc(OCC=C)ccc1-2 | 95 | 44 | 71 | 34* | 43
COc1ccc(N(CC(=O)Nc2cc(Cl)ccc2OC)S(=O)(=O)c2c(C)noc2C)cc1 | 48* | 16 | 42 | 24* | 16
COc1cccc(NC(=O)CSC(N)=O)c1 | x | 89 | x | x | 95
COc1ccc(N(CC(=O)Nc2cc(C)ccc2OC)S(=O)(=O)c2c(C)noc2C)cc1 | 82 | 31 | 59 | 13* | 34
O=C(OCC(=O)N1CCN(C(=O)c2ccco2)CC1)c1cc(-c2ccc(Cl)c(Cl)c2Cl)nc2ccccc12 | 104 | 58 | 6.3* | 0.9* | 34
COc1ccc(CCC(=O)Nc2ccc(-c3noc(-c4ccc(OC)c(OC)c4)n3)cc2)cc1 | 98 | 100 | 94 | 78 | 109
COc1ccc(NC(=O)Cn2cnc3c(cnn3-c3ccc(C)c(C)c3)c2=O)c(OC)c1 | 94 | 44 | 56 | 8.3* | 11
Oc1ccc(Cl)cc1-c1cc(-c2cccc(Br)c2)n[nH]1 | 59 | 8 | 44 | 4.2* | 15
SMILES | Fibroblast inh | bCat KO growth | HUVEC inhibit | H69AR inhibit | PTEN del growth
Cc1ccc(NC(=O)c2cc(C(=O)c3cc(Cl)ccc3O)cn(-c3ccc(C)cc3)c2=O)cc1 | x | 46 | x | x | 33
O=C(Nc1ccccc1F)c1ccc(OCc2ccccc2)cc1 | x | 97 | x | x | 99
CCOC(=O)C(C(=O)OCC)C(Nc1ccc(Br)cc1)c1ccccc1 (stereo not drawn) | x | 1.5* | x | x | 1.5*
N#Cc1c(N)oc(-c2ccco2)c1-c1ccco1 | 100 | 5.9* | 93 | 83 | 12
CCc1nnc(NC(=O)c2cccc(C(=O)Nc3nnc(CC)s3)n2)s1 | 4.8* | 5.0* | 3.7* | 3.7* | 2.2*
CC(=O)Oc1ccc2c(C)cc(=O)oc2c1 | 110 | 95 | 104 | 96 | 99
O=C(Nc1ccc2oc(-c3ccc(Cl)c(Cl)c3)nc2c1)c1ncn[nH]1 | x | 1.0* | x | x | 0.9*
CCOc1ccccc1/C=N/Nc1ccccc1[N+](=O)[O-] | x | 96 | x | x | 93
Cc1ccc(-c2nnc(SCC(=O)N3CCOCC3)nc2-c2ccc(C)cc2)cc1 | 98 | 49 | 98 | 19* | 59
Cc1[nH][nH]c(=O)c1C(c1ccc(-c2ccc(Cl)cc2Cl)o1)c1c(C)[nH][nH]c1=O | x | 93 | x | x | 89
CC(=O)NNC(=O)C(O)(c1ccccc1)c1ccccc1 | x | 109 | x | x | 96
Cc1cc(C2=CC(C)(c3cc(C)oc3C)Nc3nc(C(F)(F)F)nn32)c(C)o1 (stereo not drawn) | 80 | 80 | 67 | 3.2* | 83
CCCCNC(=O)C(C#N)c1nc2ccccc2nc1N1CCCC1 (stereo not drawn) | 96 | 97 | 105 | 100 | 90
CCn1cc(CNC(=O)CCSc2nc(-c3ccco3)cc(C(F)(F)F)n2)cn1 | 100 | 67 | 82 | 32* | 54
CCn1cc(C(=O)NCCc2ccccc2)c(=O)c2cc(F)c(N3CCN(C)CC3)cc21 | 79 | 51 | 17* | 42 | 53
CC1=C(C(=O)OCc2ccccc2)C(c2cccnc2)c2c(n(C)c(=O)n(C)c2=O)N1 (stereo not drawn) | x | 94 | x | x | 106
CCCCCC(=O)N/N=C(\C)c1ccccn1 | x | 4.3* | x | x | 5
COCCN(C(=O)CSc1nnc(Nc2ccccc2F)s1)c1c(N)n(Cc2ccccc2)c(=O)[nH]c1=O | x | 85 | x | x | 99
O=C(Nc1nncs1)c1cccnc1Cl | x | 99 | x | x | 95
Cc1cc(C)c2c(c1)-c1c(ssc1=S)C(C)(C)N2C(=O)CSc1nncn1C | 74 | 64 | 67 | 13* | 63
CC(=O)C1(C)OC(N)=C(C#N)C(c2ccccc2)C1(C#N)C#N (stereo not drawn) | 94 | 89 | 98 | 38* | 101
CC(C)c1cc(C(=O)N/N=C/c2cccnc2)n[nH]1 | x | 90 | x | x | 98
C#CCNC(=O)/C=C/c1ccc(OC)cc1 | x | 99 | x | x | 92
COc1ccccc1NC(=O)CC1C(=O)NCCN1C(=O)Nc1ccc(Cl)c(Cl)c1 (stereo not drawn) | 86 | 59 | 15* | 53 | 39
CN(C)CCNC(=O)/C(=C/c1ccc(-c2ccc(Cl)cc2Cl)o1)NC(=O)c1ccccc1 | x | 1.9* | x | x | 1.5*
CC(=O)NC(c1cccs1)c1cc([N+](=O)[O-])c2cccnc2c1O (stereo not drawn) | x | 5.6* | x | x | 3.8*
COc1cccc(CN(C)C(=O)Nc2cccc(C(F)(F)F)c2)c1OC | x | 85 | x | x | 80
COc1cc(Nc2nnc(C)s2)c(Cl)cc1Cl | 111 | 116 | 104 | 91 | 102
COc1cc(C)c(/C=C(\C#N)C(=O)Nc2cccc(C)c2)cc1C(C)C | x | 95 | x | x | 95
